What is called IC50 is the midpoint of a concentration-inhibition curve. A high value points to weaker potency.

Active and inactive are the calls of the source. The calls are words filed in the database; no cut-off is given here.

The results in this text go back to ChEMBL document CHEMBL3875167, “Design and synthesis of chiral 2H-chromene-N-imidazolo-amino acid conjugates as aldose reductase inhibitors” (Eur J Med Chem, 2016).

Assay [1] can be described thus: Antidiabetic activity in STZ-induced diabetic Sprague-Dawley rat model assessed as aldose reductase activity at 50 uM//kg, po administered for 8 weeks (reference value: 44.66 +/- 2.7 U). It is filed as functional, organism-based. The method, boiled down: (§1)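 Diabetes was induced in rats by a single i.p. injection of streptozotocin, 35 mg/kg in 0.1 M citrate buffer pH 4.5. Animals with fasting blood glucose >150 mg/dl at 72 h were included. Treatment was given p.o. daily for 8 weeks as a suspension in 2% Tween 80 in saline. Diabetic controls received vehicle only. Lenses were dissected at sacrifice after 8 weeks.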

Assay [2] in a line: Antidiabetic activity in STZ-induced diabetic Sprague-Dawley rat model assessed as blood glucose level at 5 uM/kg, po administered for 8 weeks measured every week during compound dosing (reference value: 261.53 +/- 53 mg/dl). Type of assay: functional, organism-based. An outline of the steps:
as §1

The species entered for assay [3] is Rattus norvegicus. Description: Selectivity index, ratio of IC50 for rat kidney ALR1 to IC50 for rat lenses ALR2.
Assay [4] is described as follows: Antidiabetic activity in STZ-induced diabetic Sprague-Dawley rat model assessed as delay in progression of cataract at 5 to 50 uM/kg, po administered for 8 weeks measured every week during compound dosing by slit-lamp microscopy. It is filed as functional, organism-based. An outline of the steps: as §1
A short description of assay [5]: Antidiabetic activity in STZ-induced diabetic Sprague-Dawley rat model assessed as aldose reductase activity at 5 uM//kg, po administered for 8 weeks (reference value: 44.66 +/- 2.7 U). Type of assay: functional, organism-based. The method, boiled down: as §1
Assay [6] can be described thus: Antidiabetic activity in STZ-induced diabetic Sprague-Dawley rat model assessed as effect on body weight at 5 uM/kg, po administered for 8 weeks (reference value: 186 +/- 6.91 g). It is filed as functional, organism-based. The method, boiled down: as §1
Assay [7] is described as follows: Antidiabetic activity in STZ-induced diabetic Sprague-Dawley rat model assessed as effect on body weight at 50 uM/kg, po administered for 8 weeks (reference value: 186 +/- 6.91 g). Type of assay: functional, organism-based. The method, boiled down:
as §1

Assay [8] relates to Rattus norvegicus. Description: Antidiabetic activity in po dosed STZ-induced diabetic Sprague-Dawley rat model assessed as decrease in aldose reductase activity administered for 8 weeks. Type of assay: functional, organism-based. The method, boiled down:
as §1

In assay [9] the target is Aldo-keto reductase family 1 member A1 (Rattus norvegicus, UniProt P51635). Description: Inhibition of rat kidney ALR1 using sodium D-glucuronate as substrate preincubated for 10 mins followed by substrate addition measured for 4 mins. The method, boiled down:
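ALR1 assay run at 37 °C in 1 mL containing 0.12 mM NADPH, 0.1 M sodium phosphate pH 7.2 and enzyme extract. The mixture was preincubated 10 min, then 20 mM sodium D-glucuronate was added and the reaction monitored for 4 min. The nonenzymatic NADPH oxidation rate without substrate was subtracted. Triplicates at ≥3 concentrations in the 20–80% inhibition range were used to build dose-response curves for IC50.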

Assay [10] in a line: Antidiabetic activity in STZ-induced diabetic Sprague-Dawley rat model assessed as decrease in sorbitol level in lenses at 5 to 50 uM/kg, po administered for 8 weeks. It is filed as functional, organism-based. The method, boiled down:
as §1

Assay [11] is described as follows: Antidiabetic activity in STZ-induced diabetic Sprague-Dawley rat model assessed as blood glucose level at 50 uM/kg, po administered for 8 weeks measured every week during compound dosing (reference value: 261.53 +/- 53 mg/dl). It is filed as functional, organism-based. The method, boiled down: as §1
A short description of assay [12]: Antidiabetic activity in STZ-induced diabetic Sprague-Dawley rat model assessed as decrease in fructose level in lenses at 5 to 50 uM/kg, po administered for 8 weeks. Type of assay: functional, organism-based. An outline of the steps:
as §1

For assay [13], the target named is Aldo-keto reductase family 1 member B1 (Rattus norvegicus, UniProt P07943). Description: Inhibition of rat lenses ALR2 using DL-glyceraldehyde as substrate preincubated for 10 mins followed by substrate addition measured for 4 mins. The method, boiled down:
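ALR2 assay run at 30 °C in 1 mL containing 0.10 mM NADPH, 0.1 M sodium phosphate pH 6.2 and enzyme extract. The mixture was preincubated 10 min, then 10 mM DL-glyceraldehyde was added and NADPH oxidation followed for 4 min. Compounds were in DMSO diluted with water. Substrate-free blank rates were subtracted.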

Chain of Aldo-keto reductase family 1 member A1 (P51635 whole entry, looked up): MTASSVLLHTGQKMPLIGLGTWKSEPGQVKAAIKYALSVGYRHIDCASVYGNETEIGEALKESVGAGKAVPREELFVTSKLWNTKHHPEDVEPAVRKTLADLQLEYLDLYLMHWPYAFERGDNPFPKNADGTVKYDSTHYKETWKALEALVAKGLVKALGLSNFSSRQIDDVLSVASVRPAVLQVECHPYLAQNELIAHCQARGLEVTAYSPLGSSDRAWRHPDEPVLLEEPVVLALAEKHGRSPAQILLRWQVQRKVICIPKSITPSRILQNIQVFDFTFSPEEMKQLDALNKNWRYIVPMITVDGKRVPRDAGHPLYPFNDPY

For the compound `COc1cccc2c1OCC(C(=O)N1CCC[C@H]1c1ncc(-c3ccc(Cl)cc3)[nH]1)=C2`, the Activity in assay [1] is 39.5 U; in [2] it was 139 mg/dL; in assay [5], 41.3 U; in [6], 309 g; in assay [7], 320 g; in the assay with Rattus norvegicus [8], “Dose-dependent effect”. Also, the Activity in assay [11] is 130 mg/dL. Besides, in the assay filed under Rattus norvegicus [3], the Ratio IC50 is 110. Also, the outcome in assay [4], in [10] and in assay [12] was Active. Besides, the IC50 in assay [9] came out at 3420 nM; in assay [13], 31 nM.
Consider `COc1cccc2c1OCC(C(=O)NCc1ncc(-c3ccc(Br)cc3)[nH]1)=C2`, for which the Ratio IC50 in the assay listed under Rattus norvegicus [3] was 17.1. Further, the IC50 in assay [9] was 1560 nM; in assay [13], 91 nM.
For `COc1cccc2c1OCC(C(=O)N1CCC[C@H]1c1ncc(-c3cccnc3)[nH]1)=C2` the same measures were 9.71, 1420 nM and 146 nM.
In the case of `CC(C)[C@H](NC(=O)C1=Cc2ccccc2OC1)c1ncc(-c2ccccc2)[nH]1`, the Ratio IC50 in the assay listed under Rattus norvegicus [3] amounted to 2.19. Further, the IC50 came to 9410 nM in [9] and 4290 nM in assay [13].
For `COc1ccc(-c2cnc(CNC(=O)C3=Cc4cccc(OC)c4OC3)[nH]2)cc1`, the Ratio IC50 in the assay filed under Rattus norvegicus [3] was determined as 1.45. In addition, the half-maximal inhibitory concentration (IC50) in [9] was found to be 1310 nM; in [13] it was 899 nM.
The corresponding values for `O=C(NCc1ncc(-c2ccc(Br)cc2)[nH]1)C1=Cc2ccccc2OC1` are 4.61, 3380 nM and 732 nM.
For `O=C(NCc1ncc(-c2ccc(F)cc2)[nH]1)C1=Cc2ccccc2OC1` the same measures were 4.38, 1840 nM and 420 nM.
For `COc1cccc2c1OCC(C(=O)N1CCC[C@H]1c1ncc(-c3ccccc3)[nH]1)=C2`, the Ratio IC50 in the assay listed under Rattus norvegicus [3] worked out at 0.596. The results for the IC50 in [9] and in [13] were 1830 nM and 3070 nM, respectively.
Consider `COc1ccc(-c2cnc(CNC(=O)C3=Cc4ccccc4OC3)[nH]2)cc1`, for which the Ratio IC50 in the assay filed under Rattus norvegicus [3] stood at 9.22. In addition, the IC50 in [9] amounted to 2540 nM; in assay [13] it was 275 nM.
The corresponding values for `O=C(C1=Cc2ccccc2OC1)N1CCC[C@H]1c1ncc(-c2cccnc2)[nH]1` are 10.9, 2430 nM and 222 nM.
For `O=C(C1=Cc2ccccc2OC1)N1CCC[C@H]1c1ncc(-c2ccccc2)[nH]1` the same measures were 1.55, 5720 nM and 3670 nM.
For `COc1cccc2c1OCC(C(=O)NCc1ncc(-c3ccc(F)cc3)[nH]1)=C2` the same measures were 22.8, 1620 nM and 71 nM.
As for `O=C(C1=Cc2ccccc2OC1)N1CCC[C@H]1c1ncc(-c2ccc(Cl)cc2)[nH]1`, in the assay listed under Rattus norvegicus [3], the Ratio IC50 is 11.5. The IC50 in assay [9] was 3880 nM; in assay [13], 337 nM.
Turning to `NC(=O)[C@@H]1C[C@]2(NC(=O)NC2=O)c2cc(F)ccc2O1`, in assay [1], the Activity amounted to 36.3 U.
In the case of `O=C(NCc1ncc(-c2ccccc2)[nH]1)C1=Cc2ccccc2OC1`, the Ratio IC50 in the assay listed under Rattus norvegicus [3] amounted to 2.48. For the same compound, the figures for the IC50 in assay [9] and in assay [13] were 5190 nM and 2120 nM, respectively.
For `CC(C)[C@H](NC(=O)C1=Cc2ccccc2OC1)c1ncc(-c2ccc(Br)cc2)[nH]1` the same measures were 10.3, 2280 nM and 220 nM.
The corresponding values for `COc1cccc2c1OCC(C(=O)NCc1ncc(-c3ccccc3)[nH]1)=C2` are 1.66, 1210 nM and 731 nM.
`O=C1NC(=O)[C@@]2(CCOc3ccc(F)cc32)N1`: the Activity in assay [1] came out at 39 U.
Turning to `COc1cccc2c1OCC(C(=O)N[C@H](c1ncc(-c3ccc(Br)cc3)[nH]1)C(C)C)=C2`, in the assay listed under Rattus norvegicus [3], the Ratio IC50 came to 4.42. Moreover, the results for the IC50 in assay [9] and in [13] were 3410 nM and 771 nM, respectively.
Consider `COc1cccc2c1OCC(C(=O)NCc1ncc(-c3ccc(Cl)cc3)[nH]1)=C2`, for which the Ratio IC50 in the assay listed under Rattus norvegicus [3] turned out to be 22.2. The IC50 in [9] is 1440 nM; in assay [13] it was 65 nM.
For `COc1cccc2c1OCC(C(=O)N[C@H](c1ncc(-c3ccccc3)[nH]1)C(C)C)=C2` the same measures were 4.87, 4870 nM and 1000 nM.
For `O=C(NCc1ncc(-c2ccc(Cl)cc2)[nH]1)C1=Cc2ccccc2OC1` the same measures were 21.2, 2420 nM and 114 nM.
